Test results as given in ChEMBL document CHEMBL4000240, “Escape from adamantane: Scaffold optimization of novel P2X7 antagonists featuring complex polycycles” (Bioorg Med Chem Lett, 2017).

target: T1, P2X purinoceptor 7 (Homo sapiens, UniProt Q99572); test: Antagonist activity at human P2X7 receptor expressed in HEK293 cells assessed as inhibition of BzATP-induced ethidium bromide uptake after 2 hrs by fluorescence assay; format: cell-based
T1 sequence (Q99572 whole entry): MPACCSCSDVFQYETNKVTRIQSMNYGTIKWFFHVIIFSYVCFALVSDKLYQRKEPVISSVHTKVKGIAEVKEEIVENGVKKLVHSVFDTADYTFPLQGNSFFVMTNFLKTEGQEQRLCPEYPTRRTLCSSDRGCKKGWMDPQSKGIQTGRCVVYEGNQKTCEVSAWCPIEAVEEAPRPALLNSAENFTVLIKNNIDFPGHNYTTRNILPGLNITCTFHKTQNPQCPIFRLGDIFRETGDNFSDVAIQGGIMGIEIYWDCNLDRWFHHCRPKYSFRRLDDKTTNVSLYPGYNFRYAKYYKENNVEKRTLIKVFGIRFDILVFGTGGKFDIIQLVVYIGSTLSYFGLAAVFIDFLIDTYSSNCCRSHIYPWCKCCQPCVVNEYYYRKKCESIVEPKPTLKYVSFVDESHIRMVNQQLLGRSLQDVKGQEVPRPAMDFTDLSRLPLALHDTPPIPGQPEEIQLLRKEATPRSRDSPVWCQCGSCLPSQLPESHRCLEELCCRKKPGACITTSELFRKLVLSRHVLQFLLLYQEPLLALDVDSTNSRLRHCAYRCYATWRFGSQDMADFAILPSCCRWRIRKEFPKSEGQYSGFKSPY
Summary of the method: (§1)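 HEK293 cells stably carrying hP2X7 (pcDNA3.1 plasmid, Lipofectamine transfection) grown in DMEM/10% FBS, 2 mM glutamine, antibiotics, 37 °C, 5% CO2. Cells at 2.5 x 10^6/mL in pH 7.4 HEPES buffer with sucrose or NaCl, given compound plus BzATP, 2 h at 37 °C. Ethidium read at ex 530/em 590 nm as % of BzATP-only uptake. IC50 by nonlinear regression, 3-6 experiments.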

SMILES	IC50 [nM]
O=C(NNc1ccccc1C(F)(F)F)C12C3CCC4C3C3C(CCC31)C42	366
CC12CC3CC1(C)CC3(C(=O)NNc1ccccc1Cl)C2	18
O=C(NNc1ccccc1C(F)(F)F)C12C3C=CC4C3C3C(C=CC31)C42	132
O=C(NNc1ccc(C(F)(F)F)cc1Cl)C12C3C=CC4C3C3C(C=CC31)C42	1560
O=C(NNc1ccccc1Cl)C12C3C=CC4C3C3C(C=CC31)C42	96
CN([C@@H](Cc1ccc(OS(=O)(=O)c2cccc3cnccc23)cc1)C(=O)N1CCN(c2ccccc2)CC1)S(=O)(=O)c1cccc2cnccc12	96
O=C(NNc1ccccc1Cl)C12C3CCC4C3C3C(CCC31)C42	933

target: T2, P2X purinoceptor 7 (Homo sapiens) (UniProt Q99572); test: Antagonist activity at human P2X7 receptor expressed in HEK293 cells assessed as inhibition of BzATP-induced ethidium bromide uptake at 10 uM after 2 hrs by fluorescence assay relative to control; format: cell-based; summary of the method: as §1
T2 sequence (whole entry): T1 sequence (Q99572 whole entry)

SMILES	inhibition [%]
O=C1C2C3C=CC(C4CC34)C2C(=O)N1Nc1ccccc1F (configuration not stated)	< 20
O=C(NNc1ccc(C(F)(F)F)cc1)C12C3C=CC4C3C3C(C=CC31)C42	< 20
O=C1C2C3C=CC(C4CC34)C2C(=O)N1Nc1ccccc1 (configuration not stated)	< 20
O=C1C2C3C=CC(C4CC34)C2C(=O)N1Nc1ccccc1Cl (configuration not stated)	< 20
O=C(NNc1ccc(C(F)(F)F)cc1)C12C3CCC4C3C3C(CCC31)C42	< 20
